Data reported in ChEMBL document CHEMBL2346606, “Inhibitors of the TAM subfamily of tyrosine kinases: synthesis and biological evaluation” (Eur J Med Chem, 2013).

Legend:
PC-3 = experiment: Growth inhibition of human PC3 cells at 10 uM after 72 hrs by […] assay relative to control; format: functional; settings: PC-3, 72 h, read-out: GI
Outline: (§1)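 HT29, MCF7 and PC-3 cells were grown in RPMI, plated, and treated 24 h later with compound in DMSO at 10^-5 M (DMSO controls, 1% final). After 72 h exposure, MTS reagent was added for 3 h at 37 °C and absorbance read at 490 nm. Proliferation inhibition = [1 − OD treated/OD control] × 100, triplicate experiments.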

[1] = Growth inhibition of African green monkey Vero cells at 10 uM after 72 hrs by […] assay relative to control; format: cell-based; settings: chlorocebus sabaeus, read-out: GI
Outline: (§2)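 KB and Vero cells were grown in D-MEM with 10% FCS and antibiotics under 5% CO2, plated, then dosed 24 h later at 10^-5 M from DMSO (controls 1% DMSO). After 72 h, MTS was added for 3 h at 37 °C and A490 read. Inhibition = (1 − OD treated/OD control) × 100, in triplicate.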

HT-29 = experiment: Growth inhibition of human HT-29 cells at 10 uM after 72 hrs by […] assay relative to control; format: functional; settings: HT-29, 72 h, read-out: GI; outline: as §1
KB = experiment: Growth inhibition of human KB cells at 10 uM after 72 hrs by […] relative to control; format: functional; settings: read-out: GI; outline: as §2
MCF7 = experiment: Growth inhibition of human MCF7 cells at 10 uM after 72 hrs by […] assay relative to control; format: functional; settings: MCF7, 72 h, read-out: GI; outline: as §1

COc1ncccc1C(=O)Nc1cccc(-c2nc3c(Nc4cccc(F)c4)ncnc3[nH]2)c1
< 10%: inhibition of growth at 10 µM (PC-3) | inhibition at 72 h, 10 µM [1] | inhibition of growth at 10 µM (HT-29) | inhibition of growth at 10 µM (KB) | inhibition of growth at 10 µM (MCF7)

COc1ncccc1C(=O)Nc1cccc(-c2nc3c(Nc4ccccc4)ncnc3[nH]2)c1
< 10%: inhibition of growth at 10 µM (PC-3) | inhibition at 72 h, 10 µM [1] | inhibition of growth at 10 µM (HT-29) | inhibition of growth at 10 µM (KB) | inhibition of growth at 10 µM (MCF7)

O=C(Nc1ccc(Nc2ncnc3[nH]cnc23)c(F)c1)c1cccn(-c2cccc(F)c2)c1=O
< 10%: inhibition of growth at 10 µM (PC-3) | inhibition at 72 h, 10 µM [1] | inhibition of growth at 10 µM (HT-29) | inhibition of growth at 10 µM (KB) | inhibition of growth at 10 µM (MCF7)

Cc1cc(C(=O)Nc2cccc(-c3nc4c(Nc5cccc(C(F)(F)F)c5)ncnc4[nH]3)c2)ccc1Br
< 10%: inhibition of growth at 10 µM (PC-3) | inhibition at 72 h, 10 µM [1] | inhibition of growth at 10 µM (HT-29) | inhibition of growth at 10 µM (KB) | inhibition of growth at 10 µM (MCF7)

O=C(Nc1ccc(Nc2ncnc3[nH]cnc23)c(F)c1)c1cccn(-c2ccc(C(F)(F)F)cc2)c1=O
< 10%: inhibition of growth at 10 µM (PC-3) | inhibition at 72 h, 10 µM [1] | inhibition of growth at 10 µM (HT-29) | inhibition of growth at 10 µM (KB) | inhibition of growth at 10 µM (MCF7)

COc1ncccc1C(=O)Nc1ccc(Nc2ncnc3[nH]cnc23)cc1
< 10%: inhibition of growth at 10 µM (PC-3) | inhibition at 72 h, 10 µM [1] | inhibition of growth at 10 µM (HT-29) | inhibition of growth at 10 µM (KB) | inhibition of growth at 10 µM (MCF7)

O=C(Nc1cccc(-c2nc3c(Nc4cccc(C(F)(F)F)c4)ncnc3[nH]2)c1)c1ccccc1F
< 10%: inhibition of growth at 10 µM (PC-3) | inhibition at 72 h, 10 µM [1] | inhibition of growth at 10 µM (HT-29) | inhibition of growth at 10 µM (KB) | inhibition of growth at 10 µM (MCF7)

COc1ncccc1C(=O)Nc1cccc(-c2ncnc3[nH]cnc23)c1
< 10%: inhibition of growth at 10 µM (PC-3) | inhibition at 72 h, 10 µM [1] | inhibition of growth at 10 µM (HT-29) | inhibition of growth at 10 µM (KB) | inhibition of growth at 10 µM (MCF7)

COc1ccccc1C(=O)Nc1cccc(-c2nc3c(Nc4cccc(C(F)(F)F)c4)ncnc3[nH]2)c1
< 10%: inhibition of growth at 10 µM (PC-3) | inhibition at 72 h, 10 µM [1] | inhibition of growth at 10 µM (HT-29) | inhibition of growth at 10 µM (KB) | inhibition of growth at 10 µM (MCF7)

O=C(Nc1ccc(Nc2ncnc3[nH]cnc23)c(F)c1)c1cccn(-c2cccc(C(F)(F)F)c2)c1=O
< 10%: inhibition of growth at 10 µM (PC-3) | inhibition at 72 h, 10 µM [1] | inhibition of growth at 10 µM (HT-29) | inhibition of growth at 10 µM (KB) | inhibition of growth at 10 µM (MCF7)

O=C(Nc1cccc(-c2ncnc3[nH]cnc23)c1)c1cccn(-c2ccc(C(F)(F)F)cc2)c1=O
< 10%: inhibition of growth at 10 µM (PC-3) | inhibition at 72 h, 10 µM [1] | inhibition of growth at 10 µM (HT-29) | inhibition of growth at 10 µM (KB) | inhibition of growth at 10 µM (MCF7)

COc1ccccc1C(=O)Nc1cccc(-c2nc3c(Nc4ccccc4)ncnc3[nH]2)c1
< 10%: inhibition of growth at 10 µM (PC-3) | inhibition at 72 h, 10 µM [1] | inhibition of growth at 10 µM (HT-29) | inhibition of growth at 10 µM (KB) | inhibition of growth at 10 µM (MCF7)

COc1ccccc1C(=O)Nc1ccc(Nc2ncnc3[nH]cnc23)c(F)c1
< 10%: inhibition of growth at 10 µM (PC-3) | inhibition at 72 h, 10 µM [1] | inhibition of growth at 10 µM (HT-29) | inhibition of growth at 10 µM (KB) | inhibition of growth at 10 µM (MCF7)

O=C(Nc1ccc(Nc2ncnc3[nH]cnc23)cc1)c1cccn(-c2cccc(C(F)(F)F)c2)c1=O
< 10%: inhibition of growth at 10 µM (PC-3) | inhibition at 72 h, 10 µM [1] | inhibition of growth at 10 µM (HT-29) | inhibition of growth at 10 µM (KB) | inhibition of growth at 10 µM (MCF7)

O=C(Nc1cccc(-c2nc3c(Nc4ccccc4)ncnc3[nH]2)c1)c1ccccc1F
< 10%: inhibition of growth at 10 µM (PC-3) | inhibition at 72 h, 10 µM [1] | inhibition of growth at 10 µM (HT-29) | inhibition of growth at 10 µM (KB) | inhibition of growth at 10 µM (MCF7)

Cc1cc(C(=O)Nc2cccc(-c3ncnc4[nH]cnc34)c2)ccc1Br
< 10%: inhibition of growth at 10 µM (PC-3) | inhibition at 72 h, 10 µM [1] | inhibition of growth at 10 µM (HT-29) | inhibition of growth at 10 µM (KB) | inhibition of growth at 10 µM (MCF7)

COc1ccccc1C(=O)Nc1cccc(-c2ncnc3[nH]cnc23)c1
< 10%: inhibition of growth at 10 µM (PC-3) | inhibition at 72 h, 10 µM [1] | inhibition of growth at 10 µM (HT-29) | inhibition of growth at 10 µM (KB) | inhibition of growth at 10 µM (MCF7)

COc1ncccc1C(=O)Nc1ccc(Nc2ncnc3[nH]cnc23)c(F)c1
< 10%: inhibition of growth at 10 µM (PC-3) | inhibition at 72 h, 10 µM [1] | inhibition of growth at 10 µM (HT-29) | inhibition of growth at 10 µM (KB) | inhibition of growth at 10 µM (MCF7)

CCN(CC)CCNC(=O)c1c(C)[nH]c(/C=C2\C(=O)Nc3ccc(F)cc32)c1C [SUNITINIB]
< 10%: inhibition of growth at 10 µM (PC-3) | inhibition at 72 h, 10 µM [1] | inhibition of growth at 10 µM (HT-29) | inhibition of growth at 10 µM (KB) | inhibition of growth at 10 µM (MCF7)

Cc1cc(C(=O)Nc2cccc(-c3nc4c(Nc5cccc(F)c5)ncnc4[nH]3)c2)ccc1Br
< 10%: inhibition of growth at 10 µM (PC-3) | inhibition at 72 h, 10 µM [1] | inhibition of growth at 10 µM (HT-29) | inhibition of growth at 10 µM (KB) | inhibition of growth at 10 µM (MCF7)

Cc1cc(C(=O)Nc2cccc(-c3nc4c(Nc5ccc(F)cc5)ncnc4[nH]3)c2)ccc1Br
< 10%: inhibition of growth at 10 µM (PC-3) | inhibition at 72 h, 10 µM [1] | inhibition of growth at 10 µM (HT-29) | inhibition of growth at 10 µM (KB) | inhibition of growth at 10 µM (MCF7)

COc1ccccc1C(=O)Nc1cccc(-c2nc3c(Nc4ccc(F)cc4)ncnc3[nH]2)c1
< 10%: inhibition of growth at 10 µM (PC-3) | inhibition at 72 h, 10 µM [1] | inhibition of growth at 10 µM (HT-29) | inhibition of growth at 10 µM (KB) | inhibition of growth at 10 µM (MCF7)

O=C(Nc1ccc(Nc2ncnc3[nH]cnc23)cc1)c1ccccc1F
< 10%: inhibition of growth at 10 µM (PC-3) | inhibition at 72 h, 10 µM [1] | inhibition of growth at 10 µM (HT-29) | inhibition of growth at 10 µM (KB) | inhibition of growth at 10 µM (MCF7)

O=C(Nc1ccc(Nc2ncnc3[nH]cnc23)c(F)c1)c1cccnc1F
< 10%: inhibition of growth at 10 µM (PC-3) | inhibition at 72 h, 10 µM [1] | inhibition of growth at 10 µM (HT-29) | inhibition of growth at 10 µM (KB) | inhibition of growth at 10 µM (MCF7)

O=C(Nc1ccc(Nc2ncnc3[nH]cnc23)c(F)c1)c1cccn(-c2ccc(F)cc2)c1=O
< 10%: inhibition of growth at 10 µM (PC-3) | inhibition at 72 h, 10 µM [1] | inhibition of growth at 10 µM (HT-29) | inhibition of growth at 10 µM (KB) | inhibition of growth at 10 µM (MCF7)

O=C(Nc1cccc(-c2ncnc3[nH]cnc23)c1)c1cccnc1F
< 10%: inhibition of growth at 10 µM (PC-3) | inhibition at 72 h, 10 µM [1] | inhibition of growth at 10 µM (HT-29) | inhibition of growth at 10 µM (KB) | inhibition of growth at 10 µM (MCF7)

O=C(Nc1ccc(Nc2ncnc3[nH]cnc23)cc1)c1cccnc1F
< 10%: inhibition of growth at 10 µM (PC-3) | inhibition at 72 h, 10 µM [1] | inhibition of growth at 10 µM (HT-29) | inhibition of growth at 10 µM (KB) | inhibition of growth at 10 µM (MCF7)

COc1cc2c(Nc3ccc(Br)cc3F)ncnc2cc1OCC1CCN(C)CC1 [VANDETANIB]
< 10%: inhibition of growth at 10 µM (PC-3) | inhibition at 72 h, 10 µM [1] | inhibition of growth at 10 µM (HT-29) | inhibition of growth at 10 µM (KB) | inhibition of growth at 10 µM (MCF7)

O=C(Nc1cccc(-c2nc3c(Nc4ccc(F)cc4)ncnc3[nH]2)c1)c1ccccc1F
< 10%: inhibition of growth at 10 µM (PC-3) | inhibition at 72 h, 10 µM [1] | inhibition of growth at 10 µM (HT-29) | inhibition of growth at 10 µM (KB) | inhibition of growth at 10 µM (MCF7)

O=C(Nc1ccc(Nc2ncnc3[nH]cnc23)cc1)c1cccn(-c2cccc(F)c2)c1=O
< 10%: inhibition of growth at 10 µM (PC-3) | inhibition at 72 h, 10 µM [1] | inhibition of growth at 10 µM (HT-29) | inhibition of growth at 10 µM (KB) | inhibition of growth at 10 µM (MCF7)

O=C(Nc1cccc(-c2ncnc3[nH]cnc23)c1)c1cccn(-c2ccc(F)cc2)c1=O
< 10%: inhibition of growth at 10 µM (PC-3) | inhibition at 72 h, 10 µM [1] | inhibition of growth at 10 µM (HT-29) | inhibition of growth at 10 µM (KB) | inhibition of growth at 10 µM (MCF7)

O=C(Nc1cccc(-c2ncnc3[nH]cnc23)c1)c1cccn(-c2cccc(F)c2)c1=O
< 10%: inhibition of growth at 10 µM (PC-3) | inhibition at 72 h, 10 µM [1] | inhibition of growth at 10 µM (HT-29) | inhibition of growth at 10 µM (KB) | inhibition of growth at 10 µM (MCF7)

O=C(Nc1ccc(Oc2ncnc3[nH]cnc23)c(F)c1)c1ccccc1F
< 10%: inhibition of growth at 10 µM (PC-3) | inhibition at 72 h, 10 µM [1] | inhibition of growth at 10 µM (HT-29) | inhibition of growth at 10 µM (KB) | inhibition of growth at 10 µM (MCF7)

O=C(Nc1ccc(Nc2ncnc3[nH]cnc23)c(F)c1)c1ccccc1F
< 10%: inhibition of growth at 10 µM (PC-3) | inhibition at 72 h, 10 µM [1] | inhibition of growth at 10 µM (HT-29) | inhibition of growth at 10 µM (KB) | inhibition of growth at 10 µM (MCF7)

COc1ccccc1C(=O)Nc1cccc(-c2nc3c(Nc4cccc(F)c4)ncnc3[nH]2)c1
< 10%: inhibition of growth at 10 µM (PC-3) | inhibition at 72 h, 10 µM [1] | inhibition of growth at 10 µM (HT-29) | inhibition of growth at 10 µM (KB) | inhibition of growth at 10 µM (MCF7)

O=C(Nc1cccc(-c2ncnc3[nH]cnc23)c1)c1ccccc1F
< 10%: inhibition of growth at 10 µM (PC-3) | inhibition at 72 h, 10 µM [1] | inhibition of growth at 10 µM (HT-29) | inhibition of growth at 10 µM (KB) | inhibition of growth at 10 µM (MCF7)
